Experimental data reported in publication PMC5816172 (Proceedings of the National Academy of Sciences of the …, 2018).

Assays:
[1] = system: J774A.1 cells; assay: LDH release from J774A.1 cells; type: cell-based, mouse; conditions: J774A.1, LPS/ATP, P < 0.05
Summary of the method: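 J774A.1 cells were stimulated with LPS plus ATP in the presence of increasing concentrations of test compound. LDH release was measured and reported as mean ± SEM. Data are representative of three independent experiments.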

[2] = system: NLRP3 inflammasome; assay: Noncanonical NLRP3 inflammasome activation in THP-1 cells; type: cell-based; conditions: Homo sapiens, THP-1, read-out: maximal inhibition of IL-1β release
Summary of the method: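 Wild-type and nlrp3-deficient human THP-1 cells were primed with the […] agonist Pam3CSK4, then transfected with LPS in the presence of test compound. IL-1β release was measured.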

[3] = system: Src; assay: Phosphoarray assay in HMDM; type: cell-based, human; conditions: LPS/nigericin, 10 µM, one donor
[4] = target: Human recombinant NLRP3 (Homo sapiens, UniProt Q96P20); assay: NLRP3 ATPase activity; type: biochemical; conditions: cell-free, 1 and 10 µM
Summary of the method: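 Cell-free ATPase activity of recombinant NLRP3 was measured with test compound (n = 3). Bay11-7082 and 3,4-methylenedioxy-β-nitrostyrene served as positive-control NLRP3 inhibitors (n = 2 each).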

[5] = system: mice challenged with LPS-induced systemic inflammation; assay: In vivo LPS challenge; design: species or system mouse
Summary of the method: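 Male C57BL/6J mice (22–26 g) received 200 mg/kg in 200 µL saline i.p. every 12 h × 5, or saline alone. One hour after the last dose: LPS (E. coli 055:B5) 5 mg/kg i.p., killed 2 h later. Peritoneal lavage with 10 mL cold PBS, spun 1,000 × g, 5 min. Spleen, lung, liver and quadriceps homogenates spun 13,000 × g, 20 min, 4 °C; cytokines normalised to total protein. n = 7–8 per group.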

[6] = system: NF-κB; assay: Flow cytometry of phosphokinases in spleen cells from treated mice; type: in vivo, mouse
Summary of the method: (§1)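 Mice were given test compound or saline vehicle. Spleen-derived CD11b+CD3− cells were analysed either fresh (steady state) or after 30 min of in vitro LPS stimulation. Phosphorylation of NF-κB, IκB, IKK and IRAK4 was assessed by flow cytometry. Data are mean ± SEM.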

[7] = system: IKK; assay: as above; type: in vivo, mouse
Summary of the method: as §1

[8] = system: IRAK4; assay: as above; type: in vivo, mouse
Summary of the method: as §1

[9] = Human pharmacokinetic study, single oral dose; type: in vivo; conditions: for Cmax: both, human, plasma, po; for T½ el (plasma elimination half-life): fasted, mean, N=5
Summary of the method: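 Phase 1 study in fasted healthy subjects given a single oral dose of 100, 300 or 1,000 mg (n = 5 per dose group). Plasma concentration–time profiles were used to derive group mean Cmax and mean plasma elimination half-life.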

[10] = Human pharmacokinetic study, repeated daily oral dosing for 8 d; type: in vivo; conditions: for Cmax: both, human, plasma, oral
Summary of the method: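 Fasted healthy subjects received repeated daily oral doses of 100, 300 or 1,000 mg for 8 d. Plasma concentrations were followed on day 1 and day 8. Group mean maximum concentration and elimination half-life were determined on day 8.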

[11] = 200 mg/kg i.p. every 12 h for five doses, 2 h after i.p. LPS 5 mg/kg
[12] = 200 mg/kg i.p. x5, 2 h after LPS, organ homogenates
[13] = fresh CD11b+CD3- spleen cells, mice 200 mg/kg i.p. x5, vs vehicle
[14] = spleen cells from treated mice, LPS 30 min ex vivo

Chain of Human recombinant NLRP3 (Q96P20 whole entry): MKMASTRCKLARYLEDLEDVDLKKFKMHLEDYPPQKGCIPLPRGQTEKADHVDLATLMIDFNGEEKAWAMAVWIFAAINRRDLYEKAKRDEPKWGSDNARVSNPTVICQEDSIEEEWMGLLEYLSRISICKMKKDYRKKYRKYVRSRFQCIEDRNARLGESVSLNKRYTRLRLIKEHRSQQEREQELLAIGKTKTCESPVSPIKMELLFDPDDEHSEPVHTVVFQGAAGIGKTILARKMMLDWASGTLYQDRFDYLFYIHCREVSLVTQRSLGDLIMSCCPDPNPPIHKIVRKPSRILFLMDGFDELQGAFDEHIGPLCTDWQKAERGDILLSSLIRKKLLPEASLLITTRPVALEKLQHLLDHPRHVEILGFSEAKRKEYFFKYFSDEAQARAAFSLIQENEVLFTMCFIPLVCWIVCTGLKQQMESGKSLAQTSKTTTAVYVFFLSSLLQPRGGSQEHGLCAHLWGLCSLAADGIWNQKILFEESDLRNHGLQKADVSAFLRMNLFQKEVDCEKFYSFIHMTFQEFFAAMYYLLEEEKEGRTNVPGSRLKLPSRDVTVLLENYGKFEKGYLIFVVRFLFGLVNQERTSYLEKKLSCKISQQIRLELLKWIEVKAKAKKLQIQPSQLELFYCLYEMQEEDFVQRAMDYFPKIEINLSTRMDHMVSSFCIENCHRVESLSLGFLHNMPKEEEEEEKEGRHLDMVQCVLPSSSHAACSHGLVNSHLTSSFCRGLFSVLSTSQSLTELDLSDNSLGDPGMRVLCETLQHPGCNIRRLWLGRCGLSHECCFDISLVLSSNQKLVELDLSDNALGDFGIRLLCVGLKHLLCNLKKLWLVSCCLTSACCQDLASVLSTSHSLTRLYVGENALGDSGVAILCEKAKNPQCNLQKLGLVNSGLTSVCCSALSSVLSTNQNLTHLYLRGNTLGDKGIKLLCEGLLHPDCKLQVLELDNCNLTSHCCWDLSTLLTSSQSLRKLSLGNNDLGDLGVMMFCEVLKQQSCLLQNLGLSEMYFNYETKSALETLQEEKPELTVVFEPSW

CS(=O)(=O)CCC#N [OLT1177]
release of LDH (cell death) [1]: significantly reduced
inhibition at 10 µM [2]: 70%
reduction in Src activation (phosphorylation) [3]: 26%
ATPase activity of recombinant NLRP3 [4]: inhibited
reduction of peritoneal fluid CXCL1 [5, 11]: 30%
reduction of peritoneal fluid IL-6 [5, 11]: 44%
reduction of peritoneal fluid myeloperoxidase (MPO) [5, 11]: 80%
TNFα content in lung, liver, spleen, and skeletal muscle [5, 12]: no significant changes
total IL-1β content in lung, liver, spleen, and skeletal muscle [5, 12]: significantly decreased
steady-state constitutive phosphorylated NFκB [6, 13]: significantly reduced
phosphorylated NF-κB after in vitro LPS [6, 14]: significant reduction
steady-state phosphorylated IKK [7, 13]: no statistically significant changes
phosphorylated IKK after in vitro LPS [7, 14]: significant reduction
steady-state phosphorylated IRAK4 [8, 13]: no statistically significant changes
phosphorylated IRAK4 after in vitro LPS [8, 14]: no change
Cmax ([9]; 100 mg): 2700 ng/mL
Cmax ([9]; 300 mg): 9800 ng/mL
Cmax ([9]; 1000 mg): 32000 ng/mL
mean peak plasma level ([9]; single oral dose 100 mg): 20.3 µM
T½ el (plasma elimination half-life) ([9]; single oral dose 100 mg): 23.0 h
mean peak plasma level ([9]; single oral dose 300 mg): 73.6 µM
mean peak plasma level ([9]; single oral dose 1,000 mg): 240.3 µM
T½ el (plasma elimination half-life) ([9]; single oral dose 1000 mg): 24.2 h
mean maximum plasma concentration at steady state ([10]; 100 mg/d for eight consecutive days): 36.0 µM
mean maximum plasma concentration at steady state ([10]; 300 mg/d for eight consecutive days): 118.6 µM
mean maximum plasma concentration at steady state ([10]; 1,000 mg/d for eight consecutive days): 310.9 µM
Cmax ([10]; 100 mg): 4800 ng/mL
Cmax ([10]; 300 mg): 15800 ng/mL
Cmax ([10]; 1000 mg): 41400 ng/mL
